Results from ChEMBL document CHEMBL3414486, “Synthesis of heterocycle-modified betulinic acid derivatives as antitumor agents” (Eur J Med Chem, 2015).

Assays:
[1] = tested on: DU-145; assay: Selectivity index, ratio of IC50 for HAF to IC50 for human DU145 cells
In short: (§1)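 SRB viability assay. Cells are seeded for 24 h, then exposed for 96 h to a concentration series from 20 mM DMSO stocks, with a DMSO control. Cells are fixed in 50% TCA (2 h, 4 °C), stained with 0.4% SRB for 10 min and washed with 1% acetic acid. Bound dye is dissolved in 10 mM Tris base and read at 515 nm. IC50 is averaged from at least 3 independent experiments. SI is IC50 in HAF divided by IC50 in the cancer line.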

[2] = tested on: 4T1; assay: Selectivity index, ratio of IC50 for HAF to IC50 for mouse 4T1 cells; in short: as §1
[3] = tested on: DU-145; assay: Cytotoxicity against human DU145 cells assessed as growth inhibition after 96 hrs by SRB assay; assay type: functional, cell-based; details: DU-145, 96 h; in short: as §1
[4] = tested on: T47D; assay: Cytotoxicity against human T47D cells assessed as growth inhibition after 96 hrs by SRB assay; assay type: functional, cell-based; in short: as §1
[5] = tested on: PC-3; assay: Selectivity index, ratio of IC50 for HAF to IC50 for human PC3 cells; in short: as §1
[6] = Selectivity index, ratio of IC50 for HAF to IC50 for human MDA-MB-231 cells; in short: as §1
[7] = Cytotoxicity against human PC3 cells assessed as growth inhibition after 96 hrs by SRB assay; assay type: functional, cell-based; details: PC-3, 96 h; in short: as §1
[8] = Cytotoxicity against HAF assessed as growth inhibition after 96 hrs by SRB assay; details: Homo sapiens; in short: as §1
[9] = tested on: 4T1; assay: Cytotoxicity against mouse 4T1 cells assessed as growth inhibition after 96 hrs by SRB assay; assay type: functional, cell-based; details: 4T1, 96 h; in short: as §1
[10] = tested on: NCI/ADR-RES; assay: Selectivity index, ratio of IC50 for HAF to IC50 for human MCF7/ADR cells; in short: as §1
[11] = tested on: HT-29; assay: Cytotoxicity against human HT-29 cells assessed as growth inhibition after 96 hrs by SRB assay; assay type: functional, cell-based; details: HT-29, 96 h; in short: as §1
[12] = tested on: MCF7; assay: Cytotoxicity against human MCF7 cells assessed as growth inhibition after 96 hrs by SRB assay; assay type: functional, cell-based; details: MCF7, 96 h; in short: as §1
[13] = Cytotoxicity against human MCF7/ADR cells assessed as growth inhibition after 96 hrs by SRB assay; assay type: functional, cell-based; details: NCI/ADR-RES; in short: as §1
[14] = tested on: HT-29; assay: Selectivity index, ratio of IC50 for HAF to IC50 for human HT-29 cells; in short: as §1
[15] = tested on: MDA-MB-231; assay: Cytotoxicity against human MDA-MB-231 cells assessed as growth inhibition after 96 hrs by SRB assay; assay type: functional, cell-based; details: MDA-MB-231, 96 h; in short: as §1
[16] = tested on: MCF7; assay: Selectivity index, ratio of IC50 for HAF to IC50 for human MCF7 cells; in short: as §1
[17] = Cytotoxicity against human HCT116 cells assessed as growth inhibition after 96 hrs by SRB assay; assay type: functional, cell-based; details: HCT-116, 96 h; in short: as §1
[18] = tested on: T47D; assay: Selectivity index, ratio of IC50 for HAF to IC50 for human T47D cells; in short: as §1
[19] = tested on: HCT-116; assay: Selectivity index, ratio of IC50 for HAF to IC50 for human HCT116 cells; in short: as §1

| Compound | Ratio IC50 [1] | Ratio IC50 [2] | IC50 [3] | IC50 [4] | Ratio IC50 [5] | Ratio IC50 [6] | IC50 [7] | IC50 [8] | IC50 [9] | Ratio IC50 [10] | IC50 [11] | IC50 [12] | IC50 [13] | Ratio IC50 [14] | IC50 [15] | Ratio IC50 [16] | IC50 [17] | Ratio IC50 [18] | Ratio IC50 [19] |
| --- | --- | --- | --- | --- | --- | --- | --- | --- | --- | --- | --- | --- | --- | --- | --- | --- | --- | --- | --- |
| C=C(C)[C@@H]1CC[C@]2(C(=O)O)CC[C@]3(C)[C@H](CC[C@@H]4[C@@]5(C)CC[C@H](OC(=O)C6CCNCC6)C(C)(C)[C@@H]5CC[C@]43C)[C@@H]12 | 2.1 | 1.5 | 2.69 µM | 3.05 µM | 2.6 | 3.6 | 2.18 µM | 5.7 µM | 3.74 µM | 9.7 | 1.32 µM | 2.41 µM | 0.59 µM | 4.3 | 1.6 µM | 2.4 | 1.4 µM | 1.9 | 4.1 |
| C=C(C)[C@@H]1CC[C@]2(C(=O)O)CC[C@]3(C)[C@H](CC[C@@H]4[C@@]5(C)CC[C@H](NC(=O)C6CCCNC6)C(C)(C)[C@@H]5CC[C@]43C)[C@@H]12 (some centres not stated) | 1 | 1.5 | 3.16 µM | 2.24 µM | 2.4 | 1.6 | 1.3 µM | 3.18 µM | 2.18 µM | 8.2 | 1.19 µM | 0.94 µM | 0.39 µM | 2.7 | 1.94 µM | 3.4 | 1.28 µM | 1.4 | 2.5 |
| C=C(C)[C@@H]1CC[C@]2(C(=O)O)CC[C@]3(C)[C@H](CC[C@@H]4[C@@]5(C)CC[C@H](OC(=O)C6CCCNC6)C(C)(C)[C@@H]5CC[C@]43C)[C@@H]12 (some centres not stated) | 0.5 | 0.7 | 11.3 µM | 9.73 µM | 0.7 | 1.1 | 8.09 µM | 5.42 µM | 7.65 µM | 3.4 | 4.89 µM | 4.42 µM | 1.6 µM | 1.1 | 4.97 µM | 1.2 | 4.6 µM | 0.6 | 1.2 |
| C=C(C)[C@@H]1CC[C@]2(C(=O)O)CC[C@]3(C)[C@H](CC[C@@H]4[C@@]5(C)CC[C@H](NC(=O)c6cnccn6)C(C)(C)[C@@H]5CC[C@]43C)[C@@H]12 |  |  | > 25 µM | > 25 µM |  |  | > 25 µM |  | > 25 µM |  | > 25 µM | > 25 µM |  |  | > 25 µM |  | > 25 µM |  |  |
| C=C(C)[C@@H]1CC[C@]2(C(=O)O)CC[C@]3(C)[C@H](CC[C@@H]4[C@@]5(C)CC[C@H](NC(=O)CCC6CCNCC6)C(C)(C)[C@@H]5CC[C@]43C)[C@@H]12 | 1.6 | 2.3 | 4.39 µM | 2.59 µM | 2 | 2.1 | 3.42 µM | 6.89 µM | 2.99 µM | 1.6 | 2.39 µM | 2.9 µM | 4.42 µM | 2.9 | 3.27 µM | 2.4 | 6.86 µM | 2.7 | 1 |
| C=C(C)[C@@H]1CC[C@]2(C(=O)O)CC[C@]3(C)[C@H](CC[C@@H]4[C@@]5(C)CC[C@H](NC(=O)c6cccnc6Cl)C(C)(C)[C@@H]5CC[C@]43C)[C@@H]12 |  |  | > 25 µM | 17.7 µM |  |  | > 25 µM |  | 16.1 µM |  | > 25 µM | > 25 µM |  |  | > 25 µM |  | > 25 µM |  |  |
| C=C(C)[C@@H]1CC[C@]2(C(=O)O)CC[C@]3(C)[C@H](CC[C@@H]4[C@@]5(C)CC[C@H](NC(=O)CC6CCNCC6)C(C)(C)[C@@H]5CC[C@]43C)[C@@H]12 | 2.5 | 1.8 | 3.72 µM | 2.37 µM | 3.6 | 2.9 | 2.55 µM | 9.21 µM | 5.15 µM | 3.1 | 2.46 µM | 3.43 µM | 3 µM | 3.7 | 3.17 µM | 2.7 | 2.67 µM | 3.9 | 3.4 |
| COc1cccc2c1C(=O)c1c(O)c3c(c(O)c1C2=O)C[C@@](O)(C(=O)CO)C[C@@H]3O[C@H]1C[C@H](N)[C@H](O)[C@H](C)O1 [DOXORUBICIN] |  |  |  |  |  |  |  | 0.016 µM |  |  |  |  | 9.26 µM |  |  |  |  |  |  |
| C=C(C)[C@@H]1CC[C@]2(C(=O)O)CC[C@]3(C)[C@H](CC[C@@H]4[C@@]5(C)CC[C@H](NC(=O)C6CCCN6)C(C)(C)[C@@H]5CC[C@]43C)[C@@H]12 (some centres not stated) |  |  | 11 µM | 11 µM |  |  | 20.3 µM |  | 8.03 µM |  | 18.8 µM | 15.2 µM |  |  | 12.8 µM |  | 17.5 µM |  |  |
| C=C(C)[C@@H]1CC[C@]2(C(=O)O)CC[C@]3(C)[C@H](CC[C@@H]4[C@@]5(C)CC[C@H](NC(=O)C6CCCCN6)C(C)(C)[C@@H]5CC[C@]43C)[C@@H]12 (some centres not stated) |  |  | 7.31 µM | 6.49 µM |  |  | > 25 µM |  | 7.87 µM |  | 20.1 µM | 4.81 µM |  |  | 10.6 µM |  | 11.4 µM |  |  |
| C=C(C)[C@@H]1CC[C@]2(C(=O)O)CC[C@]3(C)[C@H](CC[C@@H]4[C@@]5(C)CC[C@H](NC(=O)c6cccnc6)C(C)(C)[C@@H]5CC[C@]43C)[C@@H]12 |  |  | > 25 µM | > 25 µM |  |  | > 25 µM |  | > 25 µM |  | > 25 µM | > 25 µM |  |  | > 25 µM |  | > 25 µM |  |  |
| C=C(C)[C@@H]1CC[C@]2(C(=O)O)CC[C@]3(C)[C@H](CC[C@@H]4[C@@]5(C)CC[C@H](NC(=O)c6cnc(C)cn6)C(C)(C)[C@@H]5CC[C@]43C)[C@@H]12 |  |  | > 25 µM | > 25 µM |  |  | > 25 µM |  | > 25 µM |  | > 25 µM | > 25 µM |  |  | > 25 µM |  | > 25 µM |  |  |
| C=C(C)[C@@H]1CC[C@]2(C(=O)O)CC[C@]3(C)[C@H](CC[C@@H]4[C@@]5(C)CC[C@H](NC(=O)CCCC6CCNCC6)C(C)(C)[C@@H]5CC[C@]43C)[C@@H]12 | 1.2 | 1.5 | 7.7 µM | 5.26 µM | 1.7 | 2.7 | 5.23 µM | 9.15 µM | 6.01 µM | 9.8 | 4.38 µM | 6.49 µM | 0.93 µM | 2.1 | 3.44 µM | 1.4 | 5.61 µM | 1.7 | 1.6 |
| C=C(C)[C@@H]1CC[C@]2(C(=O)O)CC[C@]3(C)[C@H](CC[C@@H]4[C@@]5(C)CC[C@H](NC(=O)c6ccncc6)C(C)(C)[C@@H]5CC[C@]43C)[C@@H]12 |  |  | > 25 µM | > 25 µM |  |  | > 25 µM |  | > 25 µM |  | > 25 µM | > 25 µM |  |  | > 25 µM |  | > 25 µM |  |  |
